Source: ChEMBL document CHEMBL1156381, “Cacofurans A and B, new furanoditerpenes from a marine sponge” (J Nat Prod, 2001)
In brackets after ≈: the same amount, converted by molar mass. Activity calls are given as the source filed them. The calls are words filed in the database; no cut-off is given here.

Columns and labels:
Staphylococcus aureus = experiment: Antibacterial activity against methicillin-resistant Staphylococcus aureus; assay type: functional, organism-based
Bacillus cereus = experiment: Antibacterial activity against Bacillus cereus; assay type: functional, organism-based
P388 = experiment: Cytotoxicity against mouse P388 cells; assay type: functional, cell-based
NBT2 = experiment: Disruption of actin cytoskeleton in rat NBT2 cells at 10 ug/mL after 16 hrs by TMR-phalloidin imaging analysis; assay type: functional, cell-based
Outline: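 NBT-II rat bladder epithelial carcinoma cells were treated at 10 μg/mL. Cells were then permeabilized and stained with TMR-phalloidin to image the actin cytoskeleton, with control cells for comparison.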

K562 = experiment: Cytotoxicity against human K562 cells; assay type: functional, cell-based
[1] = Cytotoxicity against rat NBT2 cells assessed as cell survival at 10 ug/mL after 16 hrs by phase contrast microscope; assay type: functional; conditions: NBT2, 16 h, read-out: Activity
Outline: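 Rat bladder epithelial carcinoma NBT-II cells were exposed to 10 μg/mL test agent. Phase contrast images of control and treated cells were recorded after 16 h on an image-based high content imaging workstation.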

[2] = Toxicity in sea urchin egg assessed as inhibition of development of fertilized egg by light microscopy; set-up: species or system Tripneustes gratilla
Outline: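 Eggs and sperm were collected from mature Tripneustes gratilla specimens for the fertilized-egg development assay.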

Escherichia coli = experiment: Antibacterial activity against Escherichia coli; assay type: functional, organism-based

SMILES	Activity (Staphylococcus aureus)	Activity (Bacillus cereus)	IC50 (P388)	Activity (NBT2)	IC50 (K562)	viability at 10 µg/mL [1]	IC50 [2]	Activity (Escherichia coli)
CC(=O)O[C@@H](Cc1ccoc1)[C@@H]1[C@@]23CCCC(C)(C)[C@@H]2CC[C@]1(C)OC3 [CACOFURAN A]	inactive	inactive	> 1 µg/mL	Active	> 1 µg/mL	50%	0.5 µg/mL (≈ 1.39 µM)	inactive
CC1(C)CCC[C@@]23CO[C@@](C)(CC[C@@H]12)[C@@H]3[C@@H](O)Cc1ccoc1 [CACOFURAN B]	inactive	inactive	> 1 µg/mL	Active	> 1 µg/mL	50%	5 µg/mL (≈ 15.7 µM)	inactive
